Our source for the IC50 and Activity values is ChEMBL document CHEMBL3576798, “Depsipeptide companeramides from a Panamanian marine cyanobacterium associated with the coibamide producer” (J Nat Prod, 2015).

Test [1] concerns Plasmodium falciparum. The test can be described thus: Antiplasmodial activity against chloroquine-sensitive Plasmodium falciparum D6 in human erythrocyte after 72 hrs by SYBR Green I assay. The format is functional, organism-based. Particulars: D6, 72 h. In a few lines: (§1)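 Asynchronous parasites grown in human erythrocytes at 2% hematocrit in RPMI 1640 with 0.5% Albumax, 45 μg/L hypoxanthine, 50 μg/L gentamicin. Samples (10 mM stock in sterile water) serially diluted in medium, quadruplicate wells at 0.2% parasitemia, 2% hematocrit; 72 h at 37 °C. Lysis buffer with SYBR Green I added, 1 h rt dark, fluorescence ex 497/em 520 nm; IC50 by nonlinear regression of logistic dose–response curves.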

Test [2] has as its system Plasmodium falciparum. The test can be described thus: Antiplasmodial activity against chloroquine-resistant Plasmodium falciparum Dd2 in human erythrocyte after 72 hrs by SYBR Green I assay. In kind it is functional, organism-based. The note with it: Dd2, 72 h. In a few lines:
as §1

Test [3] concerns Plasmodium falciparum. Briefly: Antiplasmodial activity against chloroquine-resistant Plasmodium falciparum 7G8 in human erythrocyte after 72 hrs by SYBR Green I assay. The note with it: 7G8, 72 h. The format is functional, organism-based. In a few lines: as §1
For test [4], the system named is NCI-H460. The test can be described thus: Cytotoxicity against human NCI-H460 cells at 1 uM after 24 hrs by MTT assay. The format is functional, cell-based. In a few lines: (§2)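 MTT viability assay; cells seeded at 3000 per well the day before treatment, kept under standard growth conditions. Compounds dissolved in 100% DMSO (stored −20 °C), final DMSO at most 0.1%. Viability relative to vehicle-treated cells set as 100%; coibamide A (30 nM) as control cancer cell toxin.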
Background: Formazan colour is commonly taken as a measure of viable cells.

For test [5], the system named is MDA-MB-231. The test can be described thus: Cytotoxicity against human MDA-MB-231 cells at 1 uM after 24 hrs by MTT assay. In kind it is functional, cell-based. In a few lines:
as §2

Test [6] relates to SF-295. Briefly: Cytotoxicity against human SF295 cells at 1 uM after 24 hrs by MTT assay. The format is functional, cell-based. In a few lines:
as §2

Test [7] has as its system SK-OV-3. Briefly: Cytotoxicity against human SKOV3 cells at 1 uM after 24 hrs by MTT assay. The format is functional, cell-based. In a few lines: as §2

Activity calls are given as the source filed them. The calls are words filed in the database; no cut-off is given here.

On to `C#CCCC[C@H]1NC(=O)[C@H](C(C)C)N(C)C(=O)[C@H](C(C)C)NC(=O)[C@@H](C)N(C)C(=O)[C@@H]2CCCN2C(=O)[C@H]([C@H](C)CC)NC(=O)[C@H](C(C)C)N(C)C(=O)[C@H](C(C)C)NC(=O)[C@H](C)N(C)C(=O)[C@H](C(C)C)OC(=O)[C@H]1C`, for which the figures for the IC50 in test [1], in test [2] and in test [3] were 220 nM, 230 nM and 700 nM, respectively.
`C#CCCC[C@H]1NC(=O)[C@H](C(C)C)N(C)C(=O)[C@H](C)NC(=O)[C@H](CC(C)C)N(C)C(=O)[C@@H]2CCCN2C(=O)[C@H]([C@H](C)CC)NC(=O)[C@H](C(C)C)N(C)C(=O)[C@H]([C@H](C)CC)NC(=O)[C@@H](C)N(C)C(=O)[C@H](C(C)C)OC(=O)[C@H]1C`: the result in test [4], in test [5], in test [6] and in test [7] was inactive. Besides, the results for the IC50 in test [1], in test [2] and in test [3] were 570 nM, 1000 nM and 1100 nM, respectively.
